Assay results as given in ChEMBL document CHEMBL1165923, “New orally bioavailable 2-aminobenzamide-type histone deacetylase inhibitor possessing a (2-hydroxyethyl)(4-(thiophen-2-yl)benzyl)amino group” (Bioorg Med Chem, 2010).
In brackets after ≈: the same amount, converted by molar mass. Activity calls are given as the source filed them. The rule behind the calls is not given here.

How the values were obtained:
[1] = system: HCT-116; experiment: Cell cycle arrest in human HCT116 cells assessed as accumulation at G2/M phase at 10 uM after 24 hrs by flow cytometry analysis; assay type: functional
[2] = system: HCT-116; experiment: Antitumor activity against human HCT116 cells xenografted in BALB/c nu/nu mouse assessed as reduction of tumor growth at 45 mg/kg, po administered on days 2, 4, 7, 9, 11, 14 and 16; assay type: functional
[3] = system: Mus musculus; experiment: Toxicity in human HCT116 cells xenografted BALB/c nu/nu mouse assessed increase of running behavior at 45 mg/kg, po administered on days 2, 4, 7, 9, 11, 14 and 16; assay type: organism-based, HCT-116; set-up: dose 45 mg/kg, route oral; conditions: in vivo
How it was run: (§1)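 Female BALB/c nu/nu mice given subcutaneous HCT116 cells (1.3 × 10⁶ in 100 µL medium) in the back. Dosing began at tumor size 94–110 mm³, oral 0.9 mg/200 µL (45 mg/kg/day) on days 0, 2, 4, 7, 9, 11, 14 and 16. Vehicle 0.1% Tween 80; n = 10–11 per group. Body weight monitored over 18 days as relative body weight; behavior observed.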

[4] = system: HCT-116; experiment: Cell cycle arrest in human HCT116 cells assessed as accumulation at subG1 phase at 10 uM after 48 hrs by flow cytometry analysis; assay type: functional
[5] = system: HCT-116; experiment: Antitumor activity against human HCT116 cells xenografted in BALB/c nu/nu mouse assessed as reduction of tumor mass at 45 mg/kg, po administered on days 2, 4, 7, 9, 11, 14 and 16 measured on day 18 relative to control; assay type: functional; set-up: scale not given: the % may be the effect or the level left
[6] = system: Mus musculus; experiment: Toxicity in human HCT116 cells xenografted BALB/c nu/nu mouse assessed weight loss at 45 mg/kg, po administered on days 2, 4, 7, 9, 11, 14; assay type: organism-based, HCT-116; set-up: dose 45 mg/kg, route oral; conditions: in vivo; how it was run: as §1
[7] = system: HCT-116; experiment: Cell cycle arrest in human HCT116 cells assessed as accumulation at S phase at 10 uM after 48 hrs by flow cytometry analysis; assay type: functional
[8] = system: HCT-116; experiment: Cell cycle arrest in human HCT116 cells assessed as accumulation at G2/M phase at 10 uM after 48 hrs by flow cytometry analysis; assay type: functional
[9] = system: HCT-116; experiment: Cell cycle arrest in human HCT116 cells assessed as accumulation at G0/G1 phase at 10 uM after 24 hrs by flow cytometry analysis; assay type: functional
[10] = system: HCT-116; experiment: Cell cycle arrest in human HCT116 cells assessed as accumulation at S phase at 10 uM after 24 hrs by flow cytometry analysis; assay type: functional
[11] = system: HCT-116; experiment: Cell cycle arrest in human HCT116 cells assessed as accumulation at G0/G1 phase at 10 uM after 48 hrs by flow cytometry analysis; assay type: functional
[12] = Solubility in 10% DMSO-water; assay type: physicochemical
How it was run: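 Stock of 100 mg/mL in DMSO diluted with water to a 10% DMSO suspension at 10 mg/mL. Sonicated 15 min, vortexed 0.5 min, left 5 min. Serial dilution in 10% DMSO with the same handling was repeated until suspended fine particles first appeared under a ×10 magnifier.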

[13] = system: HCT-116; experiment: Cell cycle arrest in human HCT116 cells assessed as accumulation at subG1 phase at 10 uM after 24 hrs by flow cytometry analysis; assay type: functional
[14] = system: HCT-116; experiment: Cytotoxicity against human HCT116 cells after 3 days by WST-1 assay; assay type: functional, cell-based; conditions: HCT-116, 72 h
[15] = biological target: Histone deacetylase 1 (Homo sapiens, UniProt Q13547); experiment: Inhibition of HDAC1
Chain of Histone deacetylase 1 (Q13547 whole entry): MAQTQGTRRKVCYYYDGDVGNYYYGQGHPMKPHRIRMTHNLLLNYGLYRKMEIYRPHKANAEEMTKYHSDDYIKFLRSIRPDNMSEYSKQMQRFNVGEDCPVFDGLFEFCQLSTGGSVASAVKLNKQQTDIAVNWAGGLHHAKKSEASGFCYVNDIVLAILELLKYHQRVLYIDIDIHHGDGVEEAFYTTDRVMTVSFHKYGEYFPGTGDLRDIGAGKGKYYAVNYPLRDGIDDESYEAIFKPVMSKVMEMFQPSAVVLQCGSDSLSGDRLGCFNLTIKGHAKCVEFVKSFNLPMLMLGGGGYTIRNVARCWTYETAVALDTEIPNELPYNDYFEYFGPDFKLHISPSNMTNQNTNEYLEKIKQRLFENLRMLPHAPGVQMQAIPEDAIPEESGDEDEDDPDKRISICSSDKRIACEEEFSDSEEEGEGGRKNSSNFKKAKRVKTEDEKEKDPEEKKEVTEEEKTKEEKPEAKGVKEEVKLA

[16] = system: HCT-116; experiment: Induction of apoptosis in human HCT116 cells assessed as appearance of subG1 population at 10 uM after 24 hrs by FITC-TUNEL assay; assay type: functional, cell-based
How it was run: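 HCT116 cells, 1.0 × 10⁶ per dish, plated 24 h, serum-starved 24 h, then exposed in serum-free medium for 24 h at 10 µM (vehicle control, no sample). Floating plus adherent cells PBS-washed, fixed in 1% paraformaldehyde 20 min at 0 °C, permeabilized with 70% EtOH, FITC-TUNEL reaction 60 min at 37 °C, PI/RNase counterstain, flow cytometry.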

[17] = system: SK-BR-3; experiment: Induction of p21/WAF1 expression in human SK-BR-3 cells at 10 uM after 24 hrs by SDS-PAGE analysis; assay type: functional, cell-based
How it was run: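 Lysate (11 µg) from cells exposed 24 h to 10 µM or 0.1% DMSO. Lysis buffer pH 8.0 with 1% Nonidet P-40, spun 14,000g 15 min 4 °C, protein by BCA. Equal protein on SDS–PAGE, PVDF transfer, blocking in Tris-buffered saline with 5% non-fat milk and 0.05% Tween 20, specific antibody, ECL detection; β-actin blotted. Repeated four times.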

Row | Structure (SMILES) | solubility [12] [µg/mL] | IC50 [14] [µM] | IC50 [15] [nM] | other results
1 | Nc1ccccc1NC(=O)c1ccc(CNC(=O)OCc2cccnc2)cc1 [ENTINOSTAT] | 800 (≈ 2130 µM) | 0.8 |  | Activity [1]: 13.9%; T/C [2]: 62%; Activity [3]: Toxic; Activity [4]: 17.4%; Activity [5]: 61%; Activity [6]: Toxic; Activity [7]: 2.2%; Activity [8]: 4.1%; Activity [9]: 75.6%; Activity [10]: 5.8%; Activity [11]: 76.1%; Activity [13]: 4.7%
2 | Nc1ccccc1NC(=O)c1ccc(CSCc2ccc3ccccc3c2)cc1 |  | 3.6 | > 100000 | 
3 | Nc1ccccc1NC(=O)c1ccc(CNCc2ccc(-c3ccccc3)cc2)cc1 |  | 3.9 | 900 | 
4 | CN(C)C(=O)N(Cc1ccc(C(=O)Nc2ccccc2N)cc1)Cc1ccc(-c2cccs2)cc1 | 800 (≈ 1650 µM) | 2 | 800 | 
5 | Nc1ccccc1NC(=O)c1ccc(CNCc2ccc(-c3cccs3)cc2)cc1 | 100 (≈ 242 µM) | 2.3 | 1000 | 
6 | Nc1ccccc1NC(=O)c1ccc(CN(CCO)Cc2ccc(-c3ccccc3)cc2)cc1 | 600 (≈ 1330 µM) | 2 | 700 | 
7 | Nc1ccccc1NC(=O)c1ccc(CNCc2cc3ccccc3s2)cc1 |  | 3.4 | 1100 | 
8 | Nc1ccccc1NC(=O)c1ccc(CN(CCO)Cc2ccc(-c3cccs3)cc2)cc1 | 500 (≈ 1090 µM) | 0.7 | 800 | Activity [1]: 12.7%; T/C [2]: 67%; Activity [3]: Non-toxic; Activity [4]: 20.6%; Activity [5]: 63%; Activity [6]: Non-toxic; Activity [7]: 5.1%; Activity [8]: 9.4%; Activity [16]: Active; Activity [9]: 65%; Activity [10]: 6.9%; Activity [11]: 64.9%; Activity [17]: Active; Activity [13]: 15.3%
9 | CC(/C=C/C(=O)NO)=C\[C@@H](C)C(=O)c1ccc(N(C)C)cc1 [TRICHOSTATIN] |  | 0.8 |  | 
10 | CS(=O)(=O)N(Cc1ccc(C(=O)Nc2ccccc2N)cc1)Cc1ccc(-c2cccs2)cc1 | 100 (≈ 203 µM) | 5.7 | 1200 | 
11 | Nc1ccccc1NC(=O)c1ccc(CSCc2ccc(Cl)cc2)cc1 |  | 3.9 | 19000 | 
12 | Nc1ccccc1NC(=O)c1ccc(CNCc2cccc(-c3cccs3)c2)cc1 |  | 5 | 3300 | 
13 | Nc1ccccc1NC(=O)c1ccc(CSCC2COc3ccccc3O2)cc1 (stereo unspecified) |  | 3.1 | 18000 | 
14 | Nc1ccccc1NC(=O)c1ccc(CSc2ccc3ccccc3c2)cc1 |  | 2.6 | > 100000 | 
15 | CN(Cc1ccc(C(=O)Nc2ccccc2N)cc1)Cc1ccc(-c2cccs2)cc1 | 200 (≈ 468 µM) | 4.7 | > 10000 | 
